Data from ChEMBL document CHEMBL5357066, “Development of Novel Membrane Disrupting Lipoguanidine Compounds Sensitizing Gram-Negative Bacteria to Antibiotics” (ACS Med Chem Lett, 2024).
≈ marks a conversion by molar mass, not a printed value.

Assays:
[1] = system: Klebsiella pneumoniae; assay: Synergistic antibacterial activity against […] Klebsiella pneumoniae M6 assessed as rifampicin MIC at <=0.25 times MIC incubated for overnight by microbroth dilution checkerboard assay; type: functional
Method in brief: (§1)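 Checkerboard run under the MIC conditions (TSB, overnight, 37 °C). Antibiotic and lipoguanidine 2-fold series were combined on one plate before bacteria were added. Growth/no-growth was scored as for the MIC (<0.1 OD600). Single-agent MICs were measured on the same plates. Three independent repeats were done.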

[2] = system: Acinetobacter baumannii; assay: Synergistic antibacterial activity against Acinetobacter baumannii AYE assessed as bacterial growth inhibition incubated for overnight in presence of PBMN by microbroth dilution method relative to control; type: functional
Method in brief: (§2)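 Adapted broth microdilution in TSB. The test compound was in a 2-fold dilution series, with PMBN added at a fixed 30 µg/mL. Bacteria at OD 0.02 were added, and plates were incubated overnight at 37 °C. Growth/no growth was read as for the MIC (<0.1 OD600).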

[3] = system: Pseudomonas aeruginosa; assay: Synergistic antibacterial activity against Pseudomonas aeruginosa NCTC 13437 assessed as fold change in rifampicin MIC at <=0.25 times MIC incubated for overnight by microbroth dilution checkerboard assay relative to rifampicin alone; type: functional
Method in brief: (§3)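 Checkerboard microdilution in Tryptic Soy Broth, run like the MIC assay. Overnight TSB cultures were back-diluted to OD 0.01 and added 1:1 to the combined two-fold series of both agents, then incubated overnight at 37 °C. Growth/no-growth was called at <0.1 OD600. MICs alone were read on the same plates. FIC index came from the most synergistic well; three independent repeats, mean ± SD.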

[4] = system: Staphylococcus aureus; assay: Antibacterial activity against methicillin resistant Staphylococcus aureus USA 300 assessed as bacterial growth inhibition incubated for overnight by microbroth dilution method; type: functional
Method in brief: (§4)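 Microbroth dilution in Tryptic Soy Broth. DMSO stocks were diluted in TSB as 2-fold series. Overnight TSB cultures were back-diluted to OD 0.01 and mixed 1:1 with compound. Incubation was overnight at 37 °C. MIC is the lowest concentration with no visible growth (<0.1 OD600). DMSO at equivalent concentrations was checked.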

[5] = system: Pseudomonas aeruginosa; assay: Synergistic antibacterial activity against Pseudomonas aeruginosa NCTC 13437 assessed as bacterial growth inhibition incubated for overnight in presence of PBMN by microbroth dilution method relative to control; type: functional; method in brief: as §2
[6] = system: Escherichia coli; assay: Synergistic antibacterial activity against Escherichia coli NCTC 12923 assessed as bacterial growth inhibition incubated for overnight in presence of PBMN by microbroth dilution method relative to control; type: functional; method in brief: as §2
[7] = system: Pseudomonas aeruginosa; assay: Antibacterial activity against Pseudomonas aeruginosa NCTC 13437 assessed as bacterial growth inhibition incubated for overnight by microbroth dilution method; type: functional
Method in brief: (§5)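 Broth microdilution in Tryptic Soy Broth. DMSO stocks were diluted in TSB as 2-fold series. Overnight TSB cultures were back-diluted to OD 0.01 and mixed 1:1 with compound. Incubation was overnight at 37 °C. MIC was the lowest concentration without visible growth (<0.1 OD600). DMSO vehicle was checked at equivalent concentrations.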

[8] = system: Klebsiella pneumoniae; assay: Antibacterial activity against Klebsiella pneumoniae M6 assessed as bacterial growth inhibition incubated for overnight by microbroth dilution method
[9] = system: Pseudomonas aeruginosa; assay: Synergistic antibacterial activity against Pseudomonas aeruginosa PAO1 assessed as fold change in rifampicin MIC at <=0.25 times MIC incubated for overnight by microbroth dilution checkerboard assay relative to rifampicin alone; type: functional; method in brief: as §3
[10] = system: Klebsiella pneumoniae; assay: Synergistic antibacterial activity against Klebsiella pneumoniae M6 assessed as bacterial growth inhibition incubated for overnight in presence of PBMN by microbroth dilution method relative to control; type: functional; method in brief: as §2
[11] = system: Pseudomonas aeruginosa; assay: Synergistic antibacterial activity against Pseudomonas aeruginosa PAO1 assessed as bacterial growth inhibition incubated for overnight in presence of […] by microbroth dilution method relative to control; type: functional
Method in brief: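 Fixed-concentration combination MIC in TSB. The first agent was set in a two-fold dilution series (100 µL/well), then 50 µL/well of the second agent at a fixed concentration was added; PMBN was fixed at 30 µg/mL. Bacteria at OD 0.02 (50 µL) went into 150 µL of compounds, overnight at 37 °C. MIC was the lowest concentration without visible growth (<0.1 OD600).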

[12] = system: Escherichia coli; assay: Synergistic antibacterial activity against Escherichia coli NCTC 12923 assessed as fold change in rifampicin MIC at <=0.25 times MIC incubated for overnight by microbroth dilution checkerboard assay relative to rifampicin alone; type: functional
Method in brief: (§6)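 Checkerboard microdilution under MIC conditions (TSB, overnight, 37 °C). Two-fold series of each agent were combined on one plate before bacteria were added, and single-agent MICs were measured on the same plate. FIC = sum of combination MIC/alone MIC for each agent, taken from the most synergistic well. Three independent repeats, mean ± SD. ≤0.5 was taken as strong synergy and 0.5–<1 as weak.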

[13] = system: Klebsiella pneumoniae; assay: Synergistic antibacterial activity against Klebsiella pneumoniae NCTC 13368 assessed as rifampicin MIC at <=0.25 times MIC incubated for overnight by microbroth dilution checkerboard assay; type: functional; method in brief: as §6
[14] = system: Klebsiella pneumoniae; assay: Antibacterial activity against ESBL Klebsiella pneumoniae NCTC 13368 assessed as bacterial growth inhibition incubated for overnight by microbroth dilution method
[15] = system: Pseudomonas aeruginosa; assay: Synergistic antibacterial activity against Pseudomonas aeruginosa PAO1 assessed as rifampicin MIC at <=0.25 times MIC incubated for overnight by microbroth dilution checkerboard assay; type: functional; method in brief: as §3
[16] = system: Enterococcus faecalis; assay: Antibacterial activity against vancomycin resistant Enterococcus faecalis NCTC 12201 assessed as bacterial growth inhibition incubated for overnight by microbroth dilution method; type: functional; method in brief: as §4
[17] = system: Acinetobacter baumannii; assay: Synergistic antibacterial activity against Acinetobacter baumannii AYE assessed as fold change in rifampicin MIC at <=0.25 times MIC incubated for overnight by microbroth dilution checkerboard assay relative to rifampicin alone; type: functional; method in brief: as §6
[18] = system: Escherichia coli; assay: Synergistic antibacterial activity against Escherichia coli NCTC 12923 assessed as rifampicin MIC at <=0.25 times MIC incubated for overnight by microbroth dilution checkerboard assay; type: functional; method in brief: as §6
[19] = system: Klebsiella pneumoniae; assay: Synergistic antibacterial activity against Klebsiella pneumoniae NCTC 13368 assessed as bacterial growth inhibition incubated for overnight in presence of PBMN by microbroth dilution method relative to control; type: functional; method in brief: as §2
[20] = system: Acinetobacter baumannii; assay: Antibacterial activity against Acinetobacter baumannii AYE assessed as bacterial growth inhibition incubated for overnight by microbroth dilution method; type: functional; method in brief: as §5
[21] = system: Enterococcus faecium; assay: Antibacterial activity against vancomycin resistant Enterococcus faecium NCTC 12204 assessed as bacterial growth inhibition incubated for overnight by microbroth dilution method; type: functional; method in brief: as §4
[22] = system: Staphylococcus aureus; assay: Antibacterial activity against methicillin resistant Staphylococcus aureus NCTC 13616 assessed as bacterial growth inhibition incubated for overnight by microbroth dilution method; type: functional; method in brief: as §4
[23] = system: Staphylococcus aureus; assay: Antibacterial activity against methicillin sensitive Staphylococcus aureus 1199B assessed as bacterial growth inhibition incubated for overnight by microbroth dilution method; type: functional; method in brief: as §4
[24] = system: Acinetobacter baumannii; assay: Synergistic antibacterial activity against Acinetobacter baumannii AYE assessed as rifampicin MIC at <=0.25 times MIC incubated for overnight by microbroth dilution checkerboard assay; type: functional; method in brief: as §6
[25] = system: Staphylococcus aureus; assay: Antibacterial activity against methicillin sensitive Staphylococcus aureus ATCC 9144 assessed as bacterial growth inhibition incubated for overnight by microbroth dilution method; type: functional; method in brief: as §4
[26] = system: Pseudomonas aeruginosa; assay: Antibacterial activity against Pseudomonas aeruginosa PAO1 assessed as bacterial growth inhibition incubated for overnight by microbroth dilution method; type: functional; method in brief: as §5
[27] = system: Acinetobacter baumannii; assay: Antibacterial activity against Acinetobacter baumannii ATCC 17978 assessed as bacterial growth inhibition incubated for overnight by microbroth dilution method; type: functional; method in brief: as §5
[28] = system: Acinetobacter baumannii; assay: Synergistic antibacterial activity against Acinetobacter baumannii ATCC 17978 assessed as fold change in rifampicin MIC at <=0.25 times MIC incubated for overnight by microbroth dilution checkerboard assay relative to rifampicin alone; type: functional; method in brief: as §6
[29] = system: Enterococcus faecalis; assay: Antibacterial activity against vancomycin sensitive Enterococcus faecalis NCTC 775 assessed as bacterial growth inhibition incubated for overnight by microbroth dilution method
[30] = system: Pseudomonas aeruginosa; assay: Synergistic antibacterial activity against Pseudomonas aeruginosa NCTC 13437 assessed as rifampicin MIC at <=0.25 times MIC incubated for overnight by microbroth dilution checkerboard assay; type: functional; method in brief: as §3
[31] = system: Escherichia coli; assay: Antibacterial activity against Escherichia coli NCTC 12923 assessed as bacterial growth inhibition incubated for overnight by microbroth dilution method; type: functional; method in brief: as §5
[32] = system: Klebsiella pneumoniae; assay: Synergistic antibacterial activity against Klebsiella pneumoniae NCTC 13368 assessed as fold change in rifampicin MIC at <=0.25 times MIC incubated for overnight by microbroth dilution checkerboard assay relative to rifampicin alone; type: functional; method in brief: as §1
[33] = system: Acinetobacter baumannii; assay: Synergistic antibacterial activity against Acinetobacter baumannii ATCC 17978 assessed as rifampicin MIC at <=0.25 times MIC incubated for overnight by microbroth dilution checkerboard assay; type: functional; method in brief: as §6
[34] = system: Acinetobacter baumannii; assay: Synergistic antibacterial activity against Acinetobacter baumannii ATCC 17978 assessed as bacterial growth inhibition incubated for overnight in presence of PBMN by microbroth dilution method relative to control; type: functional; method in brief: as §2

## CCCCC/C=C\C/C=C\CCCCCCCCNC(=N)NCCCCCCCCN
[1]
  MIC: 4 µg/mL
[2]
  inhibition (INH): <20%
[3]
  fold change (FC): 0
[4]
  MIC: 2 µg/mL (≈ 4.6 µM)
[5]
  inhibition (INH): <20%
[6]
  inhibition (INH): <20%
[7]
  MIC: > 128 µg/mL
[8]
  MIC: 16 µg/mL (≈ 36.8 µM)
[9]
  fold change (FC): 0
[10]
  inhibition (INH): <20%
[11]
  inhibition (INH): <20%
[12]
  fold change (FC): 0
[13]
  MIC: 8 µg/mL
[14]
  MIC: 32 µg/mL (≈ 73.6 µM)
[15]
  MIC: 16 µg/mL
[16]
  MIC: 4 µg/mL (≈ 9.2 µM)
[17]
  fold change (FC): >=4
[18]
  MIC: 8 µg/mL
[19]
  inhibition (INH): <20%
[20]
  MIC: 16 µg/mL (≈ 36.8 µM)
[21]
  MIC: 4 µg/mL (≈ 9.2 µM)
[22]
  MIC: 4 µg/mL (≈ 9.2 µM)
[23]
  MIC: 4 µg/mL (≈ 9.2 µM)
[24]
  MIC: 2 µg/mL
[25]
  MIC: 2 µg/mL (≈ 4.6 µM)
[26]
  MIC: > 128 µg/mL
[27]
  MIC: 8 µg/mL (≈ 18.4 µM)
[28]
  fold change (FC): 0
[29]
  MIC: 8 µg/mL (≈ 18.4 µM)
[30]
  MIC: 16 µg/mL
[31]
  MIC: 8 µg/mL (≈ 18.4 µM)
[32]
  fold change (FC): >=4
[33]
  MIC: ≤ 0.125 µg/mL
[34]
  inhibition (INH): <20%
